Source: PubChem
PGC1a acetyl inh: lowers PGC1a acetylation signal in U2OS cells; AlphaScreen anti-acetyl-lysine; with virally co-expressed GCN5 acetyltransferase; inhibition, % at 15.6 µM; 350,000 tested, 0.17% active;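 active = every replicate shows inhibition of at least 40%; inconclusive = mean inhibition at least 40% but some replicate below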;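 note: 0% = neutral control wells and 100% = positive control wells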
SIRT5 inh: sirtuin-5 (human) deacylase inhibition. inhibition, % at 15 µM. Q9NXA8. 330,000 tested, 1.1% active. Purified SirT5, succinyl-peptide AMC, trypsin-coupled fluorescence; in the data active = inhibition above about 15%; inconclusive = no clear call, values can overlap the other calls
Target sequence (Q9NXA8 whole entry, looked up): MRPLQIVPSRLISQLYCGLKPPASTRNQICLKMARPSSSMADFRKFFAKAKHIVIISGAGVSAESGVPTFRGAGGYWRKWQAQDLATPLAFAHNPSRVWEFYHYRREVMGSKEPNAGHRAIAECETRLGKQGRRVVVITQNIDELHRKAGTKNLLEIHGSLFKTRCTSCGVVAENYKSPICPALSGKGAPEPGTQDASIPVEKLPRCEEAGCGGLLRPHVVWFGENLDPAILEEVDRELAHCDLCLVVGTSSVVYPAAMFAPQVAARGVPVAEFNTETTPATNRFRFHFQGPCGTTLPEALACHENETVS
Statin myotox sup: protects C2C12 myotubes from simvastatin toxicity; ATP luminescence, 48 h; scaled: DMSO 0, geranylgeraniol control 100; rescue of ATP level, % at 7.49 µM; 330,000 tested, 0.78% active;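 active = mean ATP rescue above about 67%, or every replicate alone reaching that limit, limit read from the data, passing the limit was not always enough; inconclusive = no clear call, values can overlap the other calls; inactive = mean under the limit and some replicate under it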;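 note: myotubes were challenged with 10 µM simvastatin during compound exposure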
DENV2 CPE: protects cells from dengue virus 2 cytopathic effect. CPE inhibition, % at 9.99 µM. DENV2-infected cells, cytopathic effect rescue, plate reader. 350,000 tested, 1.7% active; in the data active = CPE inhibition above about 20%, passing the limit was not always enough; inconclusive = no clear call, values can overlap the other calls; tested in BHK-21 cells;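 note: 0% = median of neutral control wells and 100% = median of positive control wells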
S100A4 inh HTS: blocks human S100A4 binding to myosin IIA peptide. S100A4/TAMRA-MyoIIA peptide fluorescence polarization. P26447. 360,000 tested, 0.14% active. inhibition, % at 10.7 µM;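 active = mean inhibition of at least 70% across replicates, with every replicate also reaching that level; inconclusive = mean inhibition reaches 70% but some replicates fall short; inactive = mean inhibition below 70%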
Target sequence (P26447 whole entry, looked up): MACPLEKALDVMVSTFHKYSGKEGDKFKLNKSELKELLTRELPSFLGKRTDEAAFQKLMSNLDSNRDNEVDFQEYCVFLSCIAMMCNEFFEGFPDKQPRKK
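Test system: S100A4 monomer protein. Medium: HEPES buffer with Ca2+, pH 7.2. Reagent: fluorescent myosin IIA peptide, 5 nM. Compound dosing: single-point compound testing. Timing: 5 min between mix addition and reading. Benchmarks: DMSO neutral and TFP positive wells.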
The depositor's hits bear a star; ? = inconclusive; · = no result given; ! = a repeat was not active. A selection: hits, their analogues and other compounds. The true share with any hit is near 2.9%.

SMILES	PGC1a acetyl inh	SIRT5 inh	Statin myotox sup	DENV2 CPE	S100A4 inh HTS
CCC(C)[C@H]1CNC(=S)N1CCc1cc(C(F)(F)F)cc(C(F)(F)F)c1 (some centres undefined)	-7	·	-19	81*	1
C[C@@H]1CN([C@H](C)CO)C(=O)c2cc(NS(=O)(=O)c3ccc(F)cc3)ccc2O[C@@H](C)CCCCO[C@@H]1CN(C)Cc1ccncc1	10	3	·	34*	-7
C[C@@H]1CN([C@H](C)CO)C(=O)c2cc(C#Cc3ccccc3)cnc2O[C@H]1CN(C)CC1CCOCC1	6	-7	6	3	6
C[C@@H]1CCCCO[C@@H](CN(C)C(=O)Nc2ccc(C(F)(F)F)cc2)[C@H](C)CN([C@@H](C)CO)C(=O)c2cc(NC(=O)Nc3ccc4c(c3)OCO4)ccc2O1	-21	15*	-11	-3	-4
CCCc1nn2c(=O)cc(CSCC(=O)Nc3nnc(CC)s3)nc2s1	0	-1	0	2	7
CC(=O)Nc1ccc(S(=O)(=O)NNC(=O)c2cc3c4ccccc4n(C)c3s2)cc1	-9	·	193*	·	·
O=C(c1cccc(F)c1)N1CC[C@@H]2[C@H](CO)Nc3ccc(C#Cc4cccc(F)c4)cc3[C@@H]21	2	3	-48	12	-11
C[C@@H]1CN([C@H](C)CO)S(=O)(=O)c2ccc(C3=CCCCC3)cc2O[C@H]1CN(C)C(=O)c1ccc(F)cc1	-8	14	-155	-9	4
Cc1noc(C)c1NC(=O)Nc1ccc2c(c1)C(=O)N([C@@H](C)CO)C[C@@H](C)[C@H](CN(C)Cc1ccncc1)O2	10	-8	9	0	29
COc1ccc(CN2C[C@H](O)COC[C@H]3O[C@H](CC(=O)NCc4ccncn4)CC[C@@H]32)cc1	3	5	-5	21*	-5
C[C@@H]1CN([C@@H](C)CO)C(=O)c2cccc(NS(C)(=O)=O)c2O[C@@H]1CN(C)C(=O)Nc1ccc(C(F)(F)F)cc1	4	1	0	·	5
O=C(C[C@H]1CC[C@H]2[C@@H](COC[C@@H](O)CN2Cc2cc(F)ccc2F)O1)N[C@@H]1CCN(Cc2ccccc2)C1	6	2	31	-5	4
Cc1ccc2nc(-c3ccccc3Cl)cc(C(=O)Nc3cc(C)on3)c2c1	-17	·	109*	·	·
O=C(N[C@H]1CC[C@@H](CC(=O)N2CCCCC2)O[C@@H]1CO)c1ccccn1	9	-5	-5	-8	-4
O=C(C[C@@H]1CC[C@H](NC(=O)Nc2ccc3c(c2)OCO3)[C@@H](CO)O1)NCc1ccc2c(c1)OCO2	0	·	-3	24*	0
CCN(CC)c1ccc(C(=C2C=CC(=[N+](CC)CC)C=C2)c2ccc(N(CC)CC)cc2)cc1	83*	1	-362	-3	49
CCCC(=O)Nc1ccc2c(c1)OC[C@@H](C)N(Cc1ccccc1C(=O)O)C[C@@H](C)[C@H](OC)CN(C)C2=O	-6	-12	4	10	-1
Cc1ccc(S(=O)(=O)N(C)C[C@@H]2Oc3ccc(NS(=O)(=O)c4ccc(F)cc4)cc3C(=O)N([C@@H](C)CO)C[C@@H]2C)cc1	4	·	44	5	·
COCC#Cc1ccc([C@H]2[C@H]3CN(Cc4cncnc4)CCCCN3[C@H]2CO)cc1	12	2	·	21*	-9
O=C(c1cccnc1)N1CC(=O)N2[C@H](CO)[C@@H](c3ccc(/C=C/c4ccccc4)cc3)[C@H]2C1	-4	6	·	13	-2
CNC[C@H]1Oc2ccc(NC(=O)CCN3CCOCC3)cc2C(=O)N([C@@H](C)CO)C[C@@H]1C	6	·	-17	·	·
CC(C)NC(=O)N1C[C@@H]2[C@H](c3ccccc31)[C@H](CO)N2C(=O)c1ccc(F)cc1	-6	-2	2	9	8
C[C@@H]1CN([C@@H](C)CO)C(=O)c2cc(-c3ccc(C#N)cc3)cnc2O[C@@H]1CN(C)CC1CCOCC1	-4	38*	12	-6	4
O=C(NCc1ccccn1)C1CCC(=O)N(Cc2ccc(Cl)cc2)C1 (centres undefined)	4	37*	-3	10	-8
CO[C@H]1CN(C)C(=O)c2ccc(NC(=O)NC(C)C)cc2OC[C@@H](C)NC[C@@H]1C	·	-5	8	4	3
SMILES	PGC1a acetyl inh	SIRT5 inh	Statin myotox sup	DENV2 CPE	S100A4 inh HTS
C[C@H]1CN([C@@H](C)CO)C(=O)c2cc(C#CCN(C)C)cnc2O[C@@H]1CN(C)Cc1cccc(C(=O)O)c1	-2	·	-4	?	13
O=C(C[C@H]1CC[C@H]2[C@@H](COC[C@@H](O)CN2C(=O)Nc2ccc(Cl)cc2)O1)NCC1CCCCC1	-8	3	-22	4	4
CNC[C@H]1Oc2cc(-c3ccc(C)cc3)ccc2S(=O)(=O)N([C@H](C)CO)C[C@@H]1C	-2	-7	0	-5	-17
COc1ccc(NC(=O)N(C)C[C@@H]2OCCCC[C@@H](C)Oc3ccc(NC(=O)Nc4ccc(C(F)(F)F)cc4)cc3C(=O)N([C@@H](C)CO)C[C@@H]2C)cc1	-11	16*	·	-7	-2
CC[C@@H](C)C(NC(=O)OC(C)(C)C)c1cn([C@@H](CCCCNC(=O)OC(C)(C)C)C(=O)N2CCN(C(=O)OC(C)(C)C)CC2)nn1 (some centres undefined)	-8	16*	16	-7	-5
COc1ccc(-c2nc3c(C)cc(Br)cn3c2Cc2cccc(F)c2)cc1OC	-5	-2	0	89*	0
CC(C)CC(NC(=O)C1CCC(C)CC1)C(=O)Nc1cccnc1 (centres undefined)	-18	·	108*	·	·
Cc1ccc(NC(=O)Nc2ccc(C(=O)N3CCOCC3)cc2)cc1	14	·	28	·	·
COc1ncc(C2=CC(=O)CC(C)(C)C2)cn1	7	·	8	31*	13
CC(OC(=O)c1ccccc1O)C(=O)Nc1ccc(Cl)cn1 (centres undefined)	8	-2	·	-7	-1
C[C@@H]1CN([C@H](C)CO)C(=O)c2cc(NS(=O)(=O)c3ccc(F)cc3)ccc2O[C@H]1CN(C)Cc1ccc2c(c1)OCO2	1	3	23	-2	1
Cc1cc(C)cc(N(C(=O)c2csnn2)C(C(=O)NC2CCCCC2)c2ccccn2)c1 (centres undefined)	-9	0	9	1	-8
C[C@@H]1CN([C@H](C)CO)C(=O)Cc2cc(NC(=O)CCCCCC(=O)Nc3ccccc3N)ccc2O[C@H]1CN(C)Cc1ccc(Oc2ccccc2)cc1	-1	15*	104*	2	0
O=C1C=CC(=O)c2c(O)c(CO)c(CO)c(O)c21	-1	15*	·	-12	1
COc1ccc(S(=O)(=O)Nc2ccc3c(c2)C(=O)N([C@H](C)CO)C[C@H](C)[C@H](CN(C)C(=O)Nc2ccc(F)cc2)OCCCC[C@H](C)O3)cc1	2	17*	11	-4	10
C[C@@H]1CN([C@@H](C)CO)S(=O)(=O)c2ccc(-c3ccccc3)cc2O[C@@H]1CN(C)C(=O)C1CCC1	-8	·	9	·	·
C[C@@H]1CN([C@H](C)CO)S(=O)(=O)c2ccc(C3=CCCCC3)cc2O[C@@H]1CN(C)C(=O)Cc1ccccc1	5	13	-78	-3	11
C/C=C/c1cnc2c(c1)C(=O)N([C@H](C)CO)C[C@@H](C)[C@@H](CN(C)C(=O)Cc1ccccn1)O2	-5	-1	11	2	2
